Data reported in ChEMBL document CHEMBL4138177, “Design and synthesis of short amphiphilic cationic peptidomimetics based on biphenyl backbone as antibacterial agents” (Eur J Med Chem, 2018).
≈ marks a conversion by molar mass, not a printed value. Calls of active or inactive are those of the source. The calls are words filed in the database; no cut-off is given here.

Key:
Staphylococcus aureus [1] = experiment: Antimicrobial activity against Staphylococcus aureus SA38 after 18 to 24 hrs by spectrophotometry based broth micro dilution assay; assay type: functional; details: read-out: MIC100
Summary of the method: (§1)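 CLSI broth microdilution. Mid-log cells grown in MHB at 37 °C, shaken 120 rpm, washed three times in PBS pH 7.4, diluted in fresh MHB to a final 1–2 × 10⁵ cfu/mL. Two-fold serial dilutions from 250 down to 3.9 µM. Incubated 18–24 h at 37 °C, 120 rpm. A600 read; MIC taken as the lowest concentration giving 100% growth inhibition. Triplicate, three independent experiments.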

Escherichia coli [2] = experiment: Antimicrobial activity against Escherichia coli K-12 after 18 to 24 hrs by spectrophotometry based broth micro dilution assay; assay type: functional; details: read-out: MIC100; summary of the method: as §1
MRC5 [3] = experiment: Cytotoxicity against human MRC5 cells after 72 hrs by Alamar blue staining-based spectrophotometric analysis; assay type: cell-based; details: for IC50: Homo sapiens, MRC5, 72 h; for Activity: human, mrc5, 72 h
Summary of the method: (§2)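 MRC-5 lung fibroblasts grown in MEM with 10% FCS, 37 °C, 5% CO₂. Seeded at 2 × 10⁴ cells/well to confluence, then treated 24 h later for 72 h. Medium replaced with 10% Alamar blue for 6 h and absorbance read. Viability expressed as % of untreated cells and IC50 derived. Triplicate, three independent experiments.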

MRC5 [4] = experiment: Cytotoxicity against human MRC5 cells up to 350 uM after 72 hrs by Alamar blue staining-based spectrophotometric analysis; assay type: cell-based; details: mrc5, 72 h; summary of the method: as §2
Staphylococcus aureus [5] = experiment: Induction of cytoplasmic membrane disruption in Staphylococcus aureus SA38 at 7.8 to 62.5 uM measured within 3 mins by diSC3-5 dye-based luminescence spectrophotometric analysis; assay type: functional, organism-based
Escherichia coli [6] = experiment: Induction of cytoplasmic membrane disruption in Escherichia coli K-12 at 3.9 to 31.2 uM by diSC3-5 dye-based luminescence spectrophotometric analysis; assay type: functional, organism-based
Pseudomonas aeruginosa = experiment: Antimicrobial activity against Pseudomonas aeruginosa PAO1 after 18 to 24 hrs by spectrophotometry based broth micro dilution assay; assay type: functional; details: read-out: MIC100; summary of the method: as §1
Staphylococcus aureus [7] = experiment: Antibiofilm activity against Staphylococcus aureus SA38 assessed as inhibition of biofilm formation at 250 uM after 24 hrs by crystal violet staining based assay relative to control; assay type: functional; details: SA38, 24 h
Summary of the method: (§3)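 Overnight culture diluted 1:20 in LB and grown overnight at 37 °C, 150 rpm, in 96-well plates. Compounds added at 250 µM from DMSO stock; controls received equal DMSO. Incubated overnight at 37 °C, 150 rpm. Biofilm on polystyrene quantified by crystal violet staining. Triplicate, three independent experiments.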

Escherichia coli [8] = experiment: Antibiofilm activity against Escherichia coli K-12 assessed as inhibition of biofilm formation at 250 uM after 24 hrs by crystal violet staining based assay relative to control; assay type: functional; details: K-12, 24 h; summary of the method: as §3
Lipid bilayer [9] = experiment: Binding affinity to negatively charged tethered bilayer lipid membranes assessed as increase in membrane conduction response at 0.1 to 100 uM by electrochemical impedance spectroscopic analysis
Summary of the method: (§4)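 Tethered bilayer membranes formed from a mobile phase of 70% diphytanyl-glycero-phosphatidylcholine and 30% diphytanyl-diglyceride ether (3 mM in ethanol), associated for 2 min, then washed with PBS to give zwitterionic membranes. A variant mobile phase gave negatively charged membranes. Conduction and capacitance measured by AC impedance spectroscopy with Lev-Mar fitting. Triplicate.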

Lipid bilayer [10] = experiment: Binding affinity to zwitterionic tethered bilayer lipid membranes assessed as increase in membrane conduction response by electrochemical impedance spectroscopic analysis; summary of the method: as §4
Lipid bilayer [11] = experiment: Binding affinity to negatively charged tethered bilayer lipid membranes assessed as increase in membrane capacitance changes at 0.1 to 100 uM by electrochemical impedance spectroscopic analysis; summary of the method: as §4
Lipid bilayer [12] = experiment: Binding affinity to zwitterionic tethered bilayer lipid membranes assessed as increase in membrane capacitance changes at 0.1 to 100 uM by electrochemical impedance spectroscopic analysis; summary of the method: as §4
Lipid bilayer [13] = experiment: Binding affinity to negatively charged tethered bilayer lipid membranes assessed as increase in membrane capacitance changes at 10 uM by electrochemical impedance spectroscopic analysis; summary of the method: as §4
Lipid bilayer [14] = experiment: Binding affinity to zwitterionic tethered bilayer lipid membranes assessed as increase in membrane capacitance changes at 10 uM by electrochemical impedance spectroscopic analysis; summary of the method: as §4
Staphylococcus aureus [15] = experiment: Antibiofilm activity against drug-resistant pre-formed Staphylococcus aureus biofilms assessed as inhibition of biomass formation at 4 times MIC; assay type: functional
Staphylococcus aureus [16] = experiment: Induction of cytoplasmic membrane disruption in Staphylococcus aureus SA38 at 31.2 uM measured within 3 mins by diSC3-5 dye-based luminescence spectrophotometric analysis; assay type: functional, organism-based

Row | MIC (Staphylococcus aureus [1]) [µM] | MIC (Escherichia coli [2]) [µM] | MIC (Pseudomonas aeruginosa) [µM] | Activity (Lipid bilayer [11]) | Activity (Lipid bilayer [12]) | Activity (Lipid bilayer [13]) | Activity (Lipid bilayer [14]) | Structure (SMILES) | IC50 (MRC5 [3]) [µM] | Activity (MRC5 [3]) | Activity (MRC5 [4]) | Activity (Staphylococcus aureus [5]) | Activity (Escherichia coli [6]) | inhibition at 250 µM (Staphylococcus aureus [7]) [%] | inhibition at 250 µM (Escherichia coli [8]) [%] | Activity (Lipid bilayer [9]) | Activity (Lipid bilayer [10]) | inhibition (INH) (Staphylococcus aureus [15]) [%] | Activity (Staphylococcus aureus [16])
1 | 15.6 (≈ 12.3 µg/mL) | 7.8 (≈ 6.14 µg/mL) |  |  |  |  |  | N=C(N)NCCC[C@H](NC(=O)c1cccc(-c2cccc(NC(=O)[C@H](Cc3c[nH]c4ccccc34)NC(=O)[C@@H](N)Cc3ccccc3)c2)c1)C(=O)NCCNC(=N)N | > 300 | Dose-dependent effect | Non-Toxic | Active | Active |  |  |  |  |  | 
2 | 125 (≈ 55.2 µg/mL) | > 125 | > 250 |  |  |  |  | NCCNC(=O)c1cccc(-c2cccc(NC(=O)[C@@H](N)Cc3c[nH]c4ccccc34)c2)c1 |  |  |  |  |  |  |  |  |  |  | 
3 | 31.2 (≈ 17.8 µg/mL) | > 125 | > 250 |  |  |  |  | NCCCC[C@H](NC(=O)c1cccc(-c2cccc(NC(=O)[C@@H](N)Cc3c[nH]c4ccccc34)c2)c1)C(=O)NCCN |  |  |  |  |  |  |  |  |  |  | 
4 | 31.2 (≈ 16.9 µg/mL) | > 125 | > 250 |  |  |  |  | COC(=O)[C@H](CCCCN)NC(=O)c1cccc(-c2cccc(NC(=O)[C@@H](N)Cc3c[nH]c4ccccc34)c2)c1 |  |  |  |  |  |  |  |  |  |  | 
5 | 62.5 (≈ 30.2 µg/mL) | > 125 | > 250 |  |  |  |  | N=C(N)NCCNC(=O)c1cccc(-c2cccc(NC(=O)[C@@H](N)Cc3c[nH]c4ccccc34)c2)c1 | > 300 | Dose-dependent effect | Non-Toxic |  |  | 41 | 39 |  |  |  | 
6 | > 250 | > 125 |  |  |  |  |  | N=C(N)NCCNC(=O)[C@H](Cc1c[nH]c2ccccc12)NC(=O)[C@@H](N)Cc1ccccc1 |  |  |  |  |  |  |  |  |  |  | 
7 | 31.2 (≈ 22.4 µg/mL) | 125 (≈ 89.6 µg/mL) | 250 (≈ 179 µg/mL) | Dose-dependent effect | inactive | Active | Active | COC(=O)[C@H](CCCNC(=N)N)NC(=O)c1cccc(-c2cccc(NC(=O)[C@H](Cc3c[nH]c4ccccc34)NC(=O)[C@@H](N)Cc3ccccc3)c2)c1 | > 300 | Dose-dependent effect | Non-Toxic |  |  |  |  | inactive | Dose-dependent effect |  | 
8 |  |  |  |  |  |  |  | CC[C@H](C)[C@H](NC(=O)[C@H](CCCCN)NC(=O)[C@H](CCC(=O)O)NC(=O)[C@H](CCCCN)NC(=O)[C@H](CO)NC(=O)[C@H](CCCCN)NC(=O)[C@H](CCCNC(=N)N)NC(=O)[C@H](Cc1ccccc1)NC(=O)[C@H](Cc1ccccc1)NC(=O)[C@H](CC(=O)O)NC(=O)CNC(=O)[C@H](CC(C)C)NC(=O)[C@@H](N)CC(C)C)C(=O)NCC(=O)N[C@@H](CCCCN)C(=O)N[C@@H](CCC(=O)O)C(=O)N[C@@H](Cc1ccccc1)C(=O)N[C@@H](CCCCN)C(=O)N[C@@H](CCCNC(=N)N)C(=O)N[C@H](C(=O)N[C@H](C(=O)N[C@@H](CCC(N)=O)C(=O)N[C@@H](CCCNC(=N)N)C(=O)N[C@H](C(=O)N[C@@H](CCCCN)C(=O)N[C@@H](CC(=O)O)C(=O)N[C@@H](Cc1ccccc1)C(=O)N[C@@H](CC(C)C)C(=O)N[C@@H](CCCNC(=N)N)C(=O)N[C@@H](CC(N)=O)C(=O)N[C@@H](CC(C)C)C(=O)N[C@H](C(=O)N1CCC[C@H]1C(=O)N[C@@H](CCCNC(=N)N)C(=O)N[C@H](C(=O)N[C@@H](CCC(=O)O)C(=O)N[C@@H](CO)C(=O)O)[C@@H](C)O)C(C)C)[C@@H](C)CC)C(C)C)[C@@H](C)CC [CATHELICIDIN] |  |  |  |  |  |  |  |  |  | 40 | 
9 | 62.5 (≈ 36.8 µg/mL) | > 125 | 250 (≈ 147 µg/mL) |  |  |  |  | NCCNC(=O)c1cccc(-c2cccc(NC(=O)[C@H](Cc3c[nH]c4ccccc34)NC(=O)[C@@H](N)Cc3ccccc3)c2)c1 |  |  |  |  |  |  |  |  |  |  | 
10 | 31.2 (≈ 21.5 µg/mL) | 125 (≈ 86.1 µg/mL) | 250 (≈ 172 µg/mL) | Dose-dependent effect | Dose-dependent effect | Active | Active | COC(=O)[C@H](CCCCN)NC(=O)c1cccc(-c2cccc(NC(=O)[C@H](Cc3c[nH]c4ccccc34)NC(=O)[C@@H](N)Cc3ccccc3)c2)c1 | > 300 | Dose-dependent effect | Non-Toxic |  |  |  |  | inactive | Dose-dependent effect |  | 
11 | 31.2 (≈ 22.4 µg/mL) | 31.2 (≈ 22.4 µg/mL) | 250 (≈ 179 µg/mL) | Dose-dependent effect | Dose-dependent effect | Active | Active | NCCCC[C@H](NC(=O)c1cccc(-c2cccc(NC(=O)[C@H](Cc3c[nH]c4ccccc34)NC(=O)[C@@H](N)Cc3ccccc3)c2)c1)C(=O)NCCN | > 300 | Dose-dependent effect | Non-Toxic |  |  | 30 | 8 | inactive | Dose-dependent effect |  | Active
12 | 15.6 (≈ 9.84 µg/mL) | 31.2 (≈ 19.7 µg/mL) | 250 (≈ 158 µg/mL) | Dose-dependent effect | Dose-dependent effect | Active | Active | N=C(N)NCCNC(=O)c1cccc(-c2cccc(NC(=O)[C@H](Cc3c[nH]c4ccccc34)NC(=O)[C@@H](N)Cc3ccccc3)c2)c1 | > 300 | Dose-dependent effect | Non-Toxic |  |  |  |  | inactive | Dose-dependent effect |  | 
13 | 62.5 (≈ 35.6 µg/mL) | > 125 | > 250 |  |  |  |  | COC(=O)[C@H](CCCNC(=N)N)NC(=O)c1cccc(-c2cccc(NC(=O)[C@@H](N)Cc3c[nH]c4ccccc34)c2)c1 | > 300 | Dose-dependent effect | Non-Toxic |  |  |  |  |  |  |  | 
14 | 62.5 (≈ 18.6 µg/mL) | > 125 | > 250 |  |  | inactive | inactive | N=C(N)NCCNC(=O)c1cccc(-c2cccc(N)c2)c1 |  |  |  |  |  |  |  |  |  |  | 
15 | 31.2 (≈ 23.7 µg/mL) | 15.6 (≈ 11.8 µg/mL) |  |  |  |  |  | N=C(N)NCCNC(=O)[C@H](CCCCN)NC(=O)c1cccc(-c2cccc(NC(=O)[C@H](Cc3c[nH]c4ccccc34)NC(=O)[C@@H](N)Cc3ccccc3)c2)c1 | > 300 | Dose-dependent effect | Non-Toxic |  |  |  |  |  |  |  | Active
